M1 agonist: M1 muscarinic receptor agonists, primary screen, CHO-M1 cells, Fluo-4 calcium, agonist mode; Muscarinic acetylcholine receptor M1; Fluo-4 calcium fluorescence; active compounds read high; B-score at 10 µM; 64,000 tested, 3% active;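 active = fluorescence rise, raw or as B-score row- and column-corrected plate score, outside the 99.7% band of its plate's samples, either direction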
HePTP inhibitor: inhibitors of human HePTP phosphatase, primary screen, biochemical, absorbance, leukemia target. Tyrosine-protein phosphatase non-receptor type 7 (Homo sapiens), P35236. recombinant HePTP phosphatase activity, OD absorbance. inhibition, % at 20 µM. 110,000 tested, 0.64% active. AID 521, 2006; in the data active = inhibition above about 50%
M1 antag: antagonists of rat M1 muscarinic receptor. AID 628, 2007. CHO-M1 cells, Fluo-4 calcium, ACh EC80 antagonist mode; active compounds read low. Muscarinic acetylcholine receptor M1 (Rattus norvegicus), P08482. 64,000 tested, 3.4% active. B-score at 10 µM;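 active = calcium fluorescence response, raw or row-and-column corrected B-score, differing from the plate sample mean either way at a set confidence level, mostly lower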
RORA act: activators of orphan receptor RORA, primary screen, cell-based, luminescence | Nuclear receptor ROR-alpha (Homo sapiens), P35398 | CHO-K1 Gal4-RORA LBD luciferase reporter; percent increase over mock-subtracted basal signal | activation, % at 10 µM | 65,000 tested, 1.5% active | AID 560, 2006;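 active = activation above the mean of all tested compounds plus 3 SD, cut at about 49% in these data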
SF-1 act: activators of human SF-1, primary screen, cell-based, CHO-K1, Gal4-SF-1 LBD, luciferase luminescence | AID 522, 2006 | Steroidogenic factor 1 (Homo sapiens), Q13285 | CHO-K1 Gal4-SF-1 LBD luciferase reporter; % increase over DMSO SF-1-specific signal | activation, % at 10 µM | 65,000 tested, 1.9% active;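 active = activation above the mean activation of all tested compounds plus 3 SD, cut at about 50% in these data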
Target sequence (Q13285 whole entry, looked up, the tested form may be a part): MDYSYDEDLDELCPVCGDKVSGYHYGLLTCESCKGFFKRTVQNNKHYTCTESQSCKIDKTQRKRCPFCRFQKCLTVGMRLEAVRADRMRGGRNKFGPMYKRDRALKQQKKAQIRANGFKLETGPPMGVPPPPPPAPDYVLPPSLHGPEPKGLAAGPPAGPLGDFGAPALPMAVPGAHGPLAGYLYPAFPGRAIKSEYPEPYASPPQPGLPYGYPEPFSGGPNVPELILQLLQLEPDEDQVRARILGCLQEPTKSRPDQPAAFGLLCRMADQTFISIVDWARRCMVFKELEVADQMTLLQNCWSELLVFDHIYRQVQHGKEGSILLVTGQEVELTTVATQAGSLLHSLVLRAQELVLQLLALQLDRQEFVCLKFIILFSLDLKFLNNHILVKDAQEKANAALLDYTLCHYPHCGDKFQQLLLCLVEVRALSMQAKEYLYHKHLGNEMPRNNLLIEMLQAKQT
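Test system: CHO-K1 cells co-transfected with Gal4 DBD–human SF-1 LBD, 5xGal4 luciferase reporter. Quantity: 4,000 cells per well. Compound: 10 µM only. Incubation: compound added 1 h post-seeding, 20 h exposure at 37 °C, 5% CO2. Detection: SteadyLite luciferase luminescence. Replication: one test per compound.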
D1 allo mod: D1 CRE-luciferase signal change, two-sided – cell-based, HEK293 D1, dopamine EC30, D1 allosteric modulator project, primary screen; D(1A) dopamine receptor (Homo sapiens), P21728; dopamine EC30 potentiation; actives deviate in either direction; B-score at 10 µM; 58,000 tested, 5.9% active; AID 641, 2007;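 active = luminescence count or its row- and column-corrected plate score outside the 99.7% band of the plate's sample wells, on either side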
Numbers stand for hits; - = inactive; . = not tested or not shown. Only some compounds are listed: those with a hit (about 8.2% of all), similar ones and a draw of the others.

SMILES | M1 agonist | HePTP inhibitor | M1 antag | RORA act | SF-1 act | D1 allo mod
O=C(NCc1ccco1)c1cc(-c2cccs2)on1 | - | - | - | 67.4 | - | -
CC(C)Cc1nc(N2CCCCC2)c(C#N)c2c1CCC2 | - | - | - | - | - | -
CCc1ccc2nc(NC3=NCN(CCN4CCOCC4)CN3)nc(C)c2c1 | - | - | -3.3 | - | - | -
COc1ccc(-c2nnc(CSc3nc4ccccc4c(=O)n3CC3CCCO3)o2)cc1OC (stereo not given) | - | - | - | - | - | 10.7
CN(C)CCOC(=O)C12CC3CC(C1)CC(C(=O)OCCN(C)C)(C3)C2 | . | - | . | . | . | .
CCOC(=O)C1=C(C)Nc2ccccc2N=C1NC(=O)CCCN1C(=O)c2ccccc2C1=O | - | - | - | - | - | .
CCCCNC(=O)C(C#N)c1nc2ccccc2nc1N1CCN(c2ccccc2F)CC1 (stereo not given) | 36 | - | - | - | - | -
CCCCCCOc1ccc(OCC(O)CN2C(=O)NC(C)(C)C2=O)cc1 (stereo not given) | - | - | - | 62.0 | - | -
O=C1CC2(CON=C2c2ccc(F)cc2)C(=O)N1c1ccc(F)cc1 (stereo not given) | - | - | - | - | - | -
CCCOC(=O)/C(=C\c1cccc([N+](=O)[O-])c1)NC(=O)c1ccccc1 | . | - | . | . | . | .
O=C1CCCC(O)=C1C=Nc1ccc(O)cc1 | - | - | - | - | 55.8 | -
COc1ccccc1NC(=O)CN1C(=O)C(C)Oc2ccccc21 (stereo not given) | -3.4 | - | - | - | - | -
CC1CCc2nc(NC(=O)C3CCCO3)sc2C1 (stereo not given) | - | - | - | - | - | -4.61
COc1ccc(S(=O)(=O)Cc2ccc(C(=O)N3CCN(c4ccccc4F)CC3)o2)cc1 | - | - | - | - | - | -
Cc1cc(C)n2cc(CSCc3ccco3)nc2n1 | - | - | - | - | - | -
CC(C)N(Cc1nc(-c2ccccc2)no1)C(=O)CN1C(=O)c2ccccc2C1=O | - | - | - | - | - | -
COc1cc(C2C(C#N)=C(N)Oc3cc(C)n(Cc4ccccn4)c(=O)c32)cc2c1OCO2 (stereo not given) | 33.8 | - | -10 | - | - | -
Cc1ccc(C(=O)N2CCC(C(N)=O)CC2)cc1 | . | - | . | . | . | .
CCOc1ccc(NC(=O)C(C)SC(N)=O)cc1 (stereo not given) | - | - | - | - | - | -2.64
CCCCC(=O)Nc1cccc(-c2nnc(-c3ccccc3)o2)c1 | 2.67 | - | - | 67.9 | - | -
CC(C)(C)n1ncc2c(=O)n(CC(=O)NCc3ccco3)cnc21 | - | - | - | - | 50.0 | -
CC(=O)c1ccc(N2CCN(S(=O)(=O)c3ccccc3)CC2)c(F)c1 | . | - | . | . | . | .
COc1ccccc1OCCn1cc(C(=O)c2ccco2)c2ccccc21 | 4.58 | - | - | - | - | -
CC(NC(=O)c1ccccc1)C(=O)NC1=NCCS1 (stereo not given) | - | - | - | - | - | -
O=C(O)c1ccc(NC(=O)c2cc3cc(Br)ccc3oc2=O)cc1 | . | - | . | . | . | .
SMILES | M1 agonist | HePTP inhibitor | M1 antag | RORA act | SF-1 act | D1 allo mod
COc1ccccc1N1CCN(C(=O)c2cc(-c3ccc4c(c3)OCO4)on2)CC1 | - | - | - | - | - | -
O=C(Nc1ccc(-c2nc3ccccc3s2)c(O)c1)c1ccc2c(c1)OCCO2 | . | 67.9 | . | . | . | .
c1ccc2c(c1)oc1c(NCc3ccc4c(c3)OCO4)ncnc12 | 5.7 | - | - | - | - | -
O=C(c1cc(-c2ccc3c(c2)OCO3)on1)N1CCN(c2ccc(F)cc2)CC1 | - | - | - | - | - | -
Cc1cc(C)cc(-n2c(=O)c3sccc3n(CC(=O)NCc3ccco3)c2=O)c1 | - | - | - | - | - | -
C=C(C)CSc1nc2sc3c(c2c(=O)n1Cc1ccccc1)CCC3 | . | - | . | . | . | .
CCn1ncc(C2=NOC(C(=O)Nc3cccnc3)C2)c1C (stereo not given) | - | - | - | - | - | -
O=C(Nc1ncc(Cc2ccccc2)s1)C1CCCO1 (stereo not given) | - | - | - | 55 | - | -3.7
CS(=O)(=O)N(CC(=O)NCc1cccnc1)Cc1ccc(Cl)cc1 | - | - | - | - | - | -
COC(=O)c1ccc(/C=C2/C(=O)NC(=O)N(c3ccc(C(C)C)cc3)C2=O)cc1 | . | - | . | . | . | .
c1ccc2c(c1)oc1c(Nc3ccc(CN4CCOCC4)cc3)ncnc12 | - | - | - | - | 54 | -
O=C1c2cccnc2C(Nc2ccc(S(=O)(=O)N3CCCCC3)cc2)N1Cc1ccccc1 (stereo not given) | - | - | - | - | - | -1.45
CC(C)(C)n1ncc2c(=O)n(CC(=O)NC3CCCCC3)cnc21 | - | - | - | - | 68.3 | -
O=C(c1cc(-c2ccc3c(c2)OCO3)on1)N1CCN(c2ccccc2)CC1 | - | - | - | 69.7 | - | -
CCOc1ccc(S(=O)(=O)Nc2cccc(Cl)c2)cc1 | - | - | - | - | - | -
CCOC(=O)c1cnc2c(-c3ccccc3)c(C)nn2c1N | - | - | - | - | - | -
c1ccc(OCCSc2nnnn2-c2ccccc2)cc1 | - | - | - | - | 63.3 | -
CN1CCN(S(=O)(=O)c2ccc(SCCOc3ccccc3)nc2)CC1 | - | - | - | - | - | -
CCOC(=O)C1CCN(S(=O)(=O)c2ccc3c4c(cccc24)C(=O)N3)CC1 | - | - | - | - | - | -
O=C(/C=C/c1ccc(-c2cc(Cl)ccc2Cl)o1)c1ccco1 | . | 60 | . | . | . | .
O=C(CSc1ccc(-c2nc3ccccc3[nH]2)cn1)N1CCN(C(=O)c2ccco2)CC1 | 11.9 | - | - | - | - | -
COCCCNC(=O)CCCn1c(=O)c2ccccc2n(CC(=O)Nc2c(C)cc(C)cc2C)c1=O | - | - | - | - | - | -6.96
CCCCC(=O)Nc1cccc(-c2cn3ccsc3n2)c1 | - | - | - | 58 | - | -
CCCc1cc(=O)n2[nH]c(C)nc2n1 | - | - | - | - | - | .
C=CCN1C(=O)/C(=C\c2ccc(C=O)cc2)SC1=S | . | - | . | . | . | .
SMILES | M1 agonist | HePTP inhibitor | M1 antag | RORA act | SF-1 act | D1 allo mod
Cc1ccc(-n2ncc3c(NCCCOC(C)C)ncnc32)c(C)c1 | - | - | - | - | - | .
COc1ccc(-n2c(N3CCN(C)CC3)nc3sc4c(c3c2=O)CCCCC4)cc1 | . | - | . | - | - | -
C=CCSc1nnc2c3ccccc3n(CC=C)c2n1 | . | - | . | . | . | .
CCOc1ccc(C(=O)COC(=O)c2ccccc2Br)cc1 | . | - | . | . | . | .
O=[N+]([O-])c1ccccc1CNC1CCCCCC1 | . | - | . | . | . | .
FC(F)(F)c1cccc(Nc2ncnc3ccc(Br)cc23)c1 | . | - | . | . | . | .
COc1ccc2oc(=O)c(C(=O)NCCc3ccccc3)cc2c1 | . | - | . | . | . | .
Cc1ccccc1-n1c(C)nnc1SCc1nc2ccccc2s1 | - | - | - | 57.6 | 55.1 | -
COC(=O)c1oc2ccccc2c1NC(=O)CN1CCCC1 | - | - | - | - | - | 13
CCOC(=O)CNC(=O)c1sc(NC(=O)c2ccccc2F)nc1C | - | - | - | - | 53 | -
